Assay results as given in ChEMBL document CHEMBL3526048, “In vitro metabolism of rivoglitazone, a novel peroxisome proliferator-activated receptor γ agonist, in rat, monkey, and human liver microsomes and freshly isolated hepatocytes” (Drug Metab Dispos, 2011).

What was measured:
[1] = target: T1, UDP-glucuronosyltransferase 1A3 (Homo sapiens, UniProt P35503); experiment: Activity of human UGT1A3 expressed in microsomes isolated from baculovirus infected insect cell assessed as enzyme-mediated compound formation treated with [14C]-rivoglitazone at 20 uM after 4 hrs by radio-HPLC/LC-MS/MS analysis in presence of UDPGA, UDPGA/SAM
T1 sequence (P35503 whole entry): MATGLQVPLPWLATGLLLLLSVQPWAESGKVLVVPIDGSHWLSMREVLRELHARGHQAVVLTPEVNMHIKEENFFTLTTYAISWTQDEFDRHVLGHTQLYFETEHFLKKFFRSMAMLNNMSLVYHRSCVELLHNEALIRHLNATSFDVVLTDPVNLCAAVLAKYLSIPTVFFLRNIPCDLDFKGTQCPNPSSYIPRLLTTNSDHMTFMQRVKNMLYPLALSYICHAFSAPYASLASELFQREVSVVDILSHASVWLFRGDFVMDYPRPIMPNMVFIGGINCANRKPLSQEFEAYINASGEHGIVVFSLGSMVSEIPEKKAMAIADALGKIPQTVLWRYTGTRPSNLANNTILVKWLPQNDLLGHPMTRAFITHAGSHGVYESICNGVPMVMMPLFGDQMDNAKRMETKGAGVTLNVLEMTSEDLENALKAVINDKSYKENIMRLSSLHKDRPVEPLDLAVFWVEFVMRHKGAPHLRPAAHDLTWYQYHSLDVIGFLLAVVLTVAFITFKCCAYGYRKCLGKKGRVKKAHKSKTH

[2] = Drug metabolism in rat hepatocytes assessed as formation of 3-(4-((6-methoxy-1-methyl-1H-benzo[d]imidazol-2-yl)methoxy)phenyl)-2-(methylthio)propanoic acid at 30 uM after 3 hrs by radio-HPLC/LC-MS/MS analysis in presence of NADPH-generating system/SAM and UDPGA/SAM; assay type: ADME, cell-based, Hepatocyte
[3] = test system: Liver microsome; experiment: Drug metabolism in Sprague-Dawley rat liver microsomes assessed as formation of 2-((4-((2,4-dioxothiazolidin-5-yl)methyl)phenoxy)methyl)-1-methyl-1H-benzo[d]imidazol-6-yl hydrogen sulfate at 20 uM by radio-HPLC/LC-MS/MS analysis; assay type: ADME
[4] = target: T2, Cytochrome P450 1A2 (Homo sapiens, UniProt P05177); experiment: (§1) Activity of human CYP1A2 expressed in microsomes isolated from baculovirus infected insect cell assessed as enzyme-mediated 5-hydroxy-5-(4-((6-methoxy-1-methyl-1H-benzo[d]imidazol-2-yl)methoxy)benzyl)thiazolidine-2,4-dione formation at 20 uM after 2 hrs by radio-HPLC/LC-MS/MS analysis in presence of NADPH-generating system and NADPH-generating system/SAM; assay type: ADME
T2 sequence (P05177 whole entry): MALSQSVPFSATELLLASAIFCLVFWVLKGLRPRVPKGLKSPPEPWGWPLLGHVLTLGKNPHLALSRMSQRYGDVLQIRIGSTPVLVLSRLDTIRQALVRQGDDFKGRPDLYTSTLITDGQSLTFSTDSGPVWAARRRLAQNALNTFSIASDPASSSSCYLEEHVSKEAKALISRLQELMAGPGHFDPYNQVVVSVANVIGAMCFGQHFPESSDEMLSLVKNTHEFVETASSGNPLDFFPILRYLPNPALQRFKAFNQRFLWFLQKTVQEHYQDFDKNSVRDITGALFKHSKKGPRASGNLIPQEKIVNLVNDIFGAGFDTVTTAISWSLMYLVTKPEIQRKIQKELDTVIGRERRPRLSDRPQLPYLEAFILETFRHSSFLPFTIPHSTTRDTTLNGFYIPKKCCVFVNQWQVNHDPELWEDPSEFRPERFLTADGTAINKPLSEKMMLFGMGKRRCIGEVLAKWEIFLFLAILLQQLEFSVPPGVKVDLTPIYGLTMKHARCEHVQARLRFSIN
Procedure, shortened: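 Baculovirus/insect-cell microsomes expressing single human CYPs, 1 mg/ml protein, with 50 mM potassium phosphate (pH 7.4) or 100 mM Tris-HCl (pH 7.5). NADPH-generating system: 2 mM NADP⁺, 20 mM glucose 6-phosphate, 2 units/ml G6PDH, 10 mM MgCl₂. [¹⁴C]rivoglitazone at 20 μM, 2 h at 37°C with shaking. Control used insect-cell control supersomes. Stopped with acetonitrile; supernatant concentrated under nitrogen; metabolites analysed by radio-HPLC, LC-MS and LC-MS/MS.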

[5] = target: T3, UDP-glucuronosyltransferase 2B7 (Homo sapiens, UniProt P16662); experiment: as §1, with “human UGT2B7” for “human CYP1A2”, “after 4” for “after 2”, “system/SAM in presence of UDPGA and UDPGA/SAM” for “system/SAM”; assay type: ADME
T3 sequence (P16662 whole entry): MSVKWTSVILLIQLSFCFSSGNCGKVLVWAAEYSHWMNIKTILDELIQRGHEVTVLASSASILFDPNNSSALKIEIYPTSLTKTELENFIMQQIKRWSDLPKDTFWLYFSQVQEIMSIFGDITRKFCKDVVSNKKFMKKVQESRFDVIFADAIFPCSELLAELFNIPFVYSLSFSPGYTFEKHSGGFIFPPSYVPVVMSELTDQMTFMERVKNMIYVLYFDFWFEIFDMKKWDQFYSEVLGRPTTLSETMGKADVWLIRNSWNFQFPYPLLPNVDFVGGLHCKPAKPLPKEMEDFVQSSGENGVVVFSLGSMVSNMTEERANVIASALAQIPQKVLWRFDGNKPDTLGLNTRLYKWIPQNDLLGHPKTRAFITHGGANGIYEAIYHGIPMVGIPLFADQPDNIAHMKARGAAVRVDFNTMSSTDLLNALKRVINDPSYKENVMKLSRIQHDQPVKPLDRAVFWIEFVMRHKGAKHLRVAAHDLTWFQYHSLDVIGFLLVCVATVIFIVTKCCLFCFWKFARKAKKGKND

[6] = target: Cytochrome P450 2C19 (Homo sapiens, UniProt P33261); experiment: Activity of human CYP2C19 expressed in microsomes isolated from baculovirus infected insect cell assessed as enzyme-mediated 3-(4-((6-methoxy-1-methyl-1H-benzo[d]imidazol-2-yl)methoxy)phenyl)-2-(methylthio)propanoic acid formation at 20 uM after 2 hrs by radio-HPLC/LC-MS/MS analysis in presence of NADPH-generating system/SAM and UDPGA/SAM; assay type: ADME
[7] = target: T1, UDP-glucuronosyltransferase 1A3; experiment: Activity of human UGT1A3 expressed in microsomes isolated from baculovirus infected insect cell assessed as enzyme-mediated 3-(4-((6-methoxy-1-methyl-1H-benzo[d]imidazol-2-yl)methoxy)phenyl)-2-(methylsulfonyl)propanamide formation at 20 uM after 4 hrs by radio-HPLC/LC-MS/MS analysis in presence of NADPH-generating system/SAM; assay type: ADME
[8] = target: Cytochrome P450 2C9 (Homo sapiens, UniProt P11712); experiment: Activity of human CYP2C9 expressed in microsomes isolated from baculovirus infected insect cell assessed as enzyme-mediated 2-amino-3-((1-carboxy-2-(4-((6-methoxy-1-methyl-1H-benzo[d]imidazol-2-yl)methoxy)phenyl)ethyl)disulfanyl)propanoic acid formation at 20 uM after 2 hrs by radio-HPLC/LC-MS/MS analysis; assay type: ADME
Procedure, shortened: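 Baculovirus-insect-cell microsomes expressing the human CYP (1 mg/ml protein) were incubated with [14C]rivoglitazone (20 μM) in 50 mM potassium phosphate (pH 7.4) or 100 mM Tris-HCl (pH 7.5) with an NADPH-generating system (2 mM NADP+, 20 mM glucose 6-phosphate, 2 units/ml G6PDH, 10 mM MgCl2) for 2 h at 37°C. Insect-cell control supersomes served as the control. Reactions were stopped with acetonitrile, and the concentrated supernatants were analysed by radio-HPLC, LC-MS and LC-MS/MS.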

Sequence of Cytochrome P450 2C19 (P33261 whole entry): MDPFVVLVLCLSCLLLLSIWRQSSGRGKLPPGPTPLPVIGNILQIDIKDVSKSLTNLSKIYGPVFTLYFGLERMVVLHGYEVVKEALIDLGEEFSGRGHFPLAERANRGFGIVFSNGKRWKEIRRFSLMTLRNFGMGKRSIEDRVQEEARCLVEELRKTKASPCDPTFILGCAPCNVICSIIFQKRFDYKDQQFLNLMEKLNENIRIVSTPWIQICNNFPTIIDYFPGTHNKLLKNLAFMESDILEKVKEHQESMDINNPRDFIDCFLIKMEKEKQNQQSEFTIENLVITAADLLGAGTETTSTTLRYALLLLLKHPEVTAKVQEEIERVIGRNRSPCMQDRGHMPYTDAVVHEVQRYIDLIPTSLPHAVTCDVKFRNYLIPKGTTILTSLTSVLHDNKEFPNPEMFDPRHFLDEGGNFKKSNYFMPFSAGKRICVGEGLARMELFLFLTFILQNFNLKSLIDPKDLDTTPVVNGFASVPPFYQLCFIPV
Sequence of Cytochrome P450 2C9 (P11712 whole entry): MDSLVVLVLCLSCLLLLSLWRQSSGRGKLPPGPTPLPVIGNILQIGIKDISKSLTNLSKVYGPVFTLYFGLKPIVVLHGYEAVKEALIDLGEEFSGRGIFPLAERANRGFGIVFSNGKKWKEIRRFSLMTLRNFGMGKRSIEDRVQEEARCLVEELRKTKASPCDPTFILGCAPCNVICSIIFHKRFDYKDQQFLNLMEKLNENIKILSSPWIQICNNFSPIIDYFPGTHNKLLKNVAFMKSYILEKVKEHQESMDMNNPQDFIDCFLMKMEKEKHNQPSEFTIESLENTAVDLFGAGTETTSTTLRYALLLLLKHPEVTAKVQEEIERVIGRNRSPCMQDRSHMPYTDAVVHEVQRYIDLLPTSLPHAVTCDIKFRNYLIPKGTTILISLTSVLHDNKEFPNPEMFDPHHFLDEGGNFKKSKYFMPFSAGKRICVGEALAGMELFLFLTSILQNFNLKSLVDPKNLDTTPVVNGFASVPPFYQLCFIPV

In the case of `COc1ccc2nc(COc3ccc(CC(S)C(=O)O)cc3)n(C)c2c1` (stereo not drawn), the Drug metabolism [1] is reported as “metabolite_detected”.

For `COc1ccc2nc(COc3ccc(C[14CH]4SC(=O)NC4=O)cc3)n(C)c2c1.Cl` (racemic), the Drug metabolism [2] was “metabolite_not_detected”, the Drug metabolism [3] was “metabolite_not_detected” and the Drug metabolism [4] was “metabolite_detected”. For the same compound, the Drug metabolism [5] was “metabolite_not_detected”, the Drug metabolism [6] was “metabolite_not_detected” and the Drug metabolism [7] was “metabolite_not_detected”. For the same compound, the Drug metabolism [8] was “metabolite_not_detected”.
